Assay results taken from PubChem BioAssay.
Records with an inconclusive call do not appear.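 Rule for the calls, unless noted: active = inhibition over a set limit, the all-compound mean plus 3 SD, in both replicate runs; inconclusive = over that limit in just one replicate run; inactive = at or under that limit in both runs.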

How the values were obtained:
[1] = S. cerevisiae growth inhibition in permissive medium (OD615), pilot counter-assay for S. cerevisiae lifespan shortening project, permissive growth control (AID 705;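 active = growth inhibition above 25% in both replicates, a cutoff set 3 SD above the mean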); settings: OD615, 24 h, at 10 µM, stronger effect = higher value
Summary of the method: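 Test system: Saccharomyces cerevisiae strain carrying genetically modified DeaD replicative-lifespan system; buffer or medium: SC raffinose/galactose permissive medium; dosing: one dose 10 µM, DMSO 0.25% final; times: 24 h exposure, 30 °C; measured by: OD at 615 nm; read-out basis: growth inhibition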

[2] = S. cerevisiae growth inhibition in restrictive medium, OD615, pilot screen, restrictive growth control, yeast lifespan reduction project (AID 706;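 active = growth inhibition above a set limit, 3 SD over mean compound inhibition, in both replicates, cut at about 43% in these data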;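 note: modified DeaD lifespan yeast strain shifted to restrictive glucose medium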); settings: OD615, 48 h, at 10 µM, stronger effect = higher value
Summary of the method: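 material = engineered S. cerevisiae DeaD strain | buffer or medium = glucose-based CSMM-D restrictive medium | dosing = one concentration, 10 µM final, 0.25% DMSO | schedule = 4 h pre-growth plus 48 h compound exposure, 30 °C | detection = OD615 absorbance reading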

[3] = doxorubicin toxicity protection in MRP-1 cells – H69AR cells, CellTiter-Glo, duplicate, MRP-1 activator project, pilot screen (AID 807;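 active = viability increase at or above a cutoff of the median across tested compounds plus 3 SD, cut at about 8.5% in these data, passing the limit was not always enough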;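 note: compound pretreatment 18-22 h then 72 h combined with doxorubicin; 0% = doxorubicin alone and 100% = vehicle without doxorubicin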); settings: H69AR viability with doxorubicin, CellTiter-Glo luminescence; at 10 µM; stronger effect = higher value
[4] = viability of HCT116 without oncogenic beta-catenin – human colon tumor cells, pilot screen (AID 823;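 active = cell viability at or below a set limit in both duplicate runs, the limit being the all-compound median minus 4 SD, cut at about 23% in these data, passing the limit was not always enough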;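 note: 0% = wells killed by 20 µM Hyamine and 100% = untreated DMSO cell wells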); settings: HCT116 beta-catenin knockout viability, CellTiter-Glo, 60 h; at 10 µM; stronger effect = lower value
[5] = viability of PTEN-null HCT116 cells – cell-based, HCT116 clonal line, CellTiter-Glo, pilot screen (AID 824;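 active = viability at or below 27.92% in each of two runs, the all-compound median minus 4 SD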;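 note: 0% = 20 µM Hyamine control and 100% = vehicle cell control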); settings: HCT116 PTEN-deleted viability, 60 h, at 10 µM, stronger effect = lower value
[6] = RAM pathway blockade in budding yeast – dse1pr::URA3 reporter, 5-FOA selection, pilot screen (AID 869);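 note: 0% = DMSO wells with no growth and 100% = 10 µM 1-NA-PP1 with full growth; RAM network block rescues cells from 5-FOA so hits raise OD615 growth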; settings: S. cerevisiae dse1pr::URA3 5-FOA growth, OD615, 2 d; at 10 µM; stronger effect = higher value; strain carries analog-sensitive mutant Cbk1 kinase
[7] = RAM signaling pathway blockade in yeast – S. cerevisiae, Pdr1DBD-CYC8 efflux-inhibited sensitized strain, primary screen (AID 1298;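 active = RAM network inhibition above 8.4% in each of two replicates, 3 SD over the compound average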;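 note: 0% = DMSO untreated cells without growth and 100% = 10 µM 1-NA-PP1 full growth; higher means more yeast growth rescued from 5-FOA killing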); settings: S. cerevisiae cbk1-as DSE1-URA3 strain, 5-FOA growth OD615, 2 d; at 50 µM; stronger effect = higher value

CC(=O)C1=C(C)NC(SCC(=O)c2ccccc2)=C(C#N)C1c1ccco1 (configuration not stated)
inactive: growth inhibition [1] -3.25% | growth inhibition [2] 21.2% | viability increase [3] -6.35% | viability [4] 55% | viability [5] 56% | inhibition [6] 1.5% | RAM network inhibition [7] 3.37%

COc1ccc(CN2CCN(C(=O)c3cccs3)CC2)cc1Br
inactive: growth inhibition [1] -11.5% | growth inhibition [2] -13.4% | viability increase [3] -1.27% | viability [4] 85.4% | viability [5] 87.9% | inhibition [6] 0.72% | RAM network inhibition [7] 2.53%

O=C(c1ccc(Br)o1)N1CCN=C1SCc1cccnc1
inactive: growth inhibition [1] -14.4% | growth inhibition [2] -6.34% | viability increase [3] 2.52% | viability [4] 90.4% | viability [5] 87.6% | inhibition [6] 2.11% | RAM network inhibition [7] 3.23%

Cc1nnc(NC(=O)CSc2nnc(Cc3cccn3C)n2-c2cccc(C(F)(F)F)c2)s1
inactive: growth inhibition [1] -1.29% | growth inhibition [2] 13.7% | viability increase [3] -3.3% | viability [4] 98.8% | viability [5] 94% | inhibition [6] 0.075% | RAM network inhibition [7] 3.85%

COC(=O)CN(c1ccccc1)S(=O)(=O)c1ccccc1
inactive: growth inhibition [1] -15.8% | growth inhibition [2] -2.47% | viability increase [3] -0.03% | viability [4] 101% | viability [5] 99.8% | inhibition [6] 1.01% | RAM network inhibition [7] 0.88%

O=C(NCCCN1CCN(c2ccccc2F)CC1)C1CCCN(S(=O)(=O)c2cnc[nH]2)C1 (configuration not stated)
inactive: growth inhibition [1] 4.25% | growth inhibition [2] 2.15% | viability increase [3] 1.39% | viability [4] 95.1% | viability [5] 102% | inhibition [6] -0.46% | RAM network inhibition [7] 0.21%

CCN=C(NCC)SC1CC(=O)N(c2cccc(OC)c2)C1=O (configuration not stated)
inactive: growth inhibition [1] 5.98% | growth inhibition [2] 1.56% | viability increase [3] -1.43% | viability [4] 101% | viability [5] 94.6% | inhibition [6] 0.04% | RAM network inhibition [7] 7.47%

O=C1c2ccccc2C(=O)N1CCCc1nc2ccccc2c(=O)n1-c1cccnc1
inactive: growth inhibition [1] -1.63% | growth inhibition [2] 7.23% | viability increase [3] -3.29% | viability [4] 93.1% | viability [5] 90.8% | inhibition [6] 2.07% | RAM network inhibition [7] 2.78%

COC(=O)C1C(=O)CC(C)(O)C(C(=O)OC)C1c1ccc2c(c1)OCO2 (configuration not stated)
inactive: growth inhibition [1] -10.3% | growth inhibition [2] -17% | viability increase [3] 0.03% | viability [4] 92.3% | viability [5] 98.5% | inhibition [6] 1.74% | RAM network inhibition [7] 0.48%

CCCCC1CCC(c2nc(-c3cccnc3)no2)CC1 (configuration not stated)
inactive: growth inhibition [1] -7.54% | growth inhibition [2] 9.22% | viability increase [3] -0.18% | viability [4] 93.5% | viability [5] 88% | inhibition [6] -1.52% | RAM network inhibition [7] -1.92%

CN1CCN(Cc2ccc(-c3ccc(Cl)cc3)o2)CC1
inactive: growth inhibition [1] -15.8% | growth inhibition [2] -22.6% | viability increase [3] -2.14% | viability [4] 86.1% | viability [5] 102% | inhibition [6] 1.56% | RAM network inhibition [7] 2.49%

Cc1csc(NC(=O)CNS(=O)(=O)c2cccs2)n1
inactive: growth inhibition [1] -4.12% | growth inhibition [2] -18.9% | viability increase [3] -2.55% | viability [4] 93.4% | viability [5] 86.8% | inhibition [6] 0.795% | RAM network inhibition [7] 2.18%

CCCNc1nc2c(c(=O)[nH]c(=O)n2C)n1Cc1cccc(Br)c1
inactive: growth inhibition [1] -4.76% | growth inhibition [2] -9.2% | viability increase [3] -2.4% | viability [4] 97.8% | viability [5] 92.6% | inhibition [6] 3.46% | RAM network inhibition [7] 7.91%

CC(C)c1nc(SCC(=O)N2CCOCC2)c2c(=O)n(C)c(=O)n(C)c2n1
inactive: growth inhibition [1] 2.91% | growth inhibition [2] -8.92% | viability increase [3] -1.75% | viability [4] 102% | viability [5] 95.6% | inhibition [6] 2.57% | RAM network inhibition [7] -2.21%

Cc1ccc(-c2nc(CS(=O)CC(=O)N3CCN(c4ncccn4)CC3)c(C)o2)cc1 (configuration not stated)
inactive: growth inhibition [1] -0.52% | growth inhibition [2] 10.7% | viability increase [3] -2.28% | viability [4] 76.8% | viability [5] 90.2% | inhibition [6] 2.31% | RAM network inhibition [7] 4.78%

O=C(O)c1cccc(NS(=O)(=O)c2cccc3cccnc23)c1
inactive: growth inhibition [1] -3.04% | growth inhibition [2] -3.79% | viability increase [3] 0.96% | viability [4] 103% | viability [5] 99.8% | inhibition [6] 0.655% | RAM network inhibition [7] 4.37%

CC(=O)N1CCC(N(CCCOC(C)C)C(=O)Nc2ccc(Cl)cc2)CC1
inactive: growth inhibition [1] -2.75% | growth inhibition [2] 0.145% | viability increase [3] -0.86% | viability [4] 93% | viability [5] 95.9% | inhibition [6] 0.365% | RAM network inhibition [7] 3.16%

Cc1csc(NC(=O)CSc2nnc(Cn3c(=O)sc4ccccc43)n2-c2ccccc2)n1
inactive: growth inhibition [1] 0.38% | growth inhibition [2] 15.3% | viability increase [3] -1.37% | viability [4] 96% | viability [5] 96.8% | inhibition [6] 2.42% | RAM network inhibition [7] 6.99%

CCc1noc2c1/C(=N\O)CC(c1ccccc1)C2 (configuration not stated)
inactive: growth inhibition [1] 0.555% | growth inhibition [2] 4.22% | viability increase [3] 2.87% | viability [4] 83.3% | viability [5] 84.8% | inhibition [6] 1.78% | RAM network inhibition [7] -1.18%

COc1cccc2c(=O)n(CC(=O)N3CCN(c4ccccc4)CC3)ccc12
inactive: growth inhibition [1] -7.37% | growth inhibition [2] -7.01% | viability increase [3] -0.94% | viability [4] 99.7% | viability [5] 98.1% | inhibition [6] 1.39% | RAM network inhibition [7] 4.22%

CCC(C(=O)OC)n1cnc2c(nnn2-c2cccc(Cl)c2)c1=O (configuration not stated)
inactive: growth inhibition [1] -3.35% | growth inhibition [2] -0.405% | viability increase [3] 1.21% | viability [4] 100% | viability [5] 92.1% | inhibition [6] 0.145% | RAM network inhibition [7] 4.91%

CCN(CC)CCNC(=O)c1cc2c(=O)n(C)c3ccccc3c2n1C
inactive: growth inhibition [1] -4.52% | growth inhibition [2] -6.67% | viability increase [3] -4.8% | viability [4] 49.8% | viability [5] 51.4% | inhibition [6] 1.88% | RAM network inhibition [7] 0.31%

Cc1cc(NS(=O)(=O)c2ccc(NC(=O)CCCC(=O)O)cc2)nc(C)n1
inactive: growth inhibition [1] -5.33% | growth inhibition [2] -3.05% | viability increase [3] -1.07% | viability [4] 102% | viability [5] 92.2% | inhibition [6] -0.135% | RAM network inhibition [7] 3.87%

CC(=NCc1cccnc1)C1=C(O)c2ccccc2C1=O
inactive: growth inhibition [1] -0.03% | growth inhibition [2] 9.76% | viability increase [3] -0.85% | viability [4] 97.2% | viability [5] 96.4% | inhibition [6] 0.665% | RAM network inhibition [7] -0.3%

Clc1ccccc1-c1ccc(/C=N/n2cnnc2)o1
inactive: growth inhibition [1] -1.67% | growth inhibition [2] 11.9% | viability increase [3] -1.41% | viability [4] 102% | viability [5] 95.1% | inhibition [6] 1.61% | RAM network inhibition [7] 4.98%

COc1ccc(NC(=O)N(Cc2ccc(C)cc2)Cc2ccccn2)c(OC)c1
inactive: growth inhibition [1] -3.04% | growth inhibition [2] 7.11% | viability increase [3] -1.9% | viability [4] 91% | viability [5] 96% | inhibition [6] 0.455% | RAM network inhibition [7] 4.18%

O=C(C1CC(c2ccc(F)cc2)=NO1)N1CCc2ccccc2C1 (configuration not stated)
inactive: growth inhibition [1] 1.34% | growth inhibition [2] -7.89% | viability increase [3] 0.59% | viability [4] 101% | viability [5] 99.5% | inhibition [6] 1.91% | RAM network inhibition [7] 7.63%

Cc1cccc(NC(=O)C2C(C(=O)O)C3C=CC2C32CC2)c1C (configuration not stated)
inactive: growth inhibition [1] -2.43% | growth inhibition [2] -9.19% | viability increase [3] -1.67% | viability [4] 95.2% | viability [5] 93.5% | inhibition [6] 1.42% | RAM network inhibition [7] -0.78%

Cc1ccc2c(c1)C(c1ccccc1)N(C(=O)C(C)C)CC(=O)N2 (configuration not stated)
inactive: growth inhibition [1] -14.9% | growth inhibition [2] -15.6% | viability increase [3] -1.2% | viability [4] 102% | viability [5] 92.1% | inhibition [6] 1.64% | RAM network inhibition [7] 4.21%

Cn1c(CCNC(=O)C(C)(C)C)nc2ccccc21
inactive: growth inhibition [1] -4.42% | growth inhibition [2] -7.26% | viability increase [3] 0.98% | viability [4] 95.3% | viability [5] 98.5% | inhibition [6] 2.58% | RAM network inhibition [7] 4.43%

Cn1c(NC(=O)Cc2ccc(F)cc2)cc(=O)n(C)c1=O
inactive: growth inhibition [1] -5.41% | growth inhibition [2] -2.77% | viability increase [3] 3.42% | viability [4] 109% | viability [5] 95.4% | inhibition [6] 1.83% | RAM network inhibition [7] 0.62%

Cn1c(Cn2c(=O)sc3ccccc32)nnc1SCc1ccccc1F
inactive: growth inhibition [1] -4.61% | growth inhibition [2] 5.46% | viability increase [3] -0.13% | viability [4] 96.6% | viability [5] 97.4% | inhibition [6] 2.95% | RAM network inhibition [7] 5.27%

Cc1csc2nc(CNS(=O)(=O)c3ccc4c(c3)CCCC4)cn12
inactive: growth inhibition [1] -17.5% | growth inhibition [2] 0.8% | viability increase [3] -0.44% | viability [4] 101% | viability [5] 93.2% | inhibition [6] 1.17% | RAM network inhibition [7] 0.48%

Cn1c(=O)oc2cc(S(=O)(=O)N3CCC(C(=O)NCc4cccs4)CC3)ccc21
inactive: growth inhibition [1] -3.54% | growth inhibition [2] 4.04% | viability increase [3] -0.3% | viability [4] 95.1% | viability [5] 90.2% | inhibition [6] 0.335% | RAM network inhibition [7] 1.5%

CC(Cc1ccccc1)N/C=C1/CC(=O)NC1=O (configuration not stated)
inactive: growth inhibition [1] -8.61% | growth inhibition [2] 0.51% | viability increase [3] -1.53% | viability [4] 97% | viability [5] 97% | inhibition [6] 1.42% | RAM network inhibition [7] 2.56%

COc1ccc(C2C(C(=O)NCc3ccccn3)c3cc(OC)c(OC)cc3C(=O)N2C)cc1 (configuration not stated)
inactive: growth inhibition [1] -3.48% | growth inhibition [2] 1.16% | viability increase [3] -4.5% | viability [4] 98% | viability [5] 95.9% | inhibition [6] -0.135% | RAM network inhibition [7] 5.92%
